Values after ≈ are worked out from the molar mass of the structure shown. Each block holds one molecule with its values, some of them ahead of it. Active and inactive are the calls of the source. The rule behind the calls is not given here.
Assays:
MDR1 = assay: Permeability across apical to basolateral side in MDCK cells expressing MDR1; type: ADME, cell-based, Canis lupus familiaris; conditions: dog, read-out: permeability
[1] = molecular target: Serine/threonine-protein kinase 26 (Homo sapiens) (UniProt Q9P289); conditions: 0.1 uM
Heart [2] = assay: Cardiotoxicity in Langendorff perfused Sprague-Dawley rat heart assessed as increase in coronary perfusion pressure at 1.5 to 15 uM treated for 15 mins; type: toxicity, tissue-based; conditions: 0.25 h
In short: (§1)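 Hearts from Sprague Dawley rats were perfused in a Langendorff preparation and paced via the right atrium at 10-15% above the intrinsic heart rate. Each heart received increasing concentrations of 0, 0.5, 1.5, 5 and 15 µM, for 15 min at each level (n=5). Hemodynamic and electrocardiographic parameters were recorded throughout.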

Heart [3] = assay: Cardiotoxicity in Langendorff perfused Sprague-Dawley rat heart assessed as decrease in dP/dtmax/P at 40 mmHg at 1.5 to 15 uM treated for 15 mins; type: toxicity, tissue-based; conditions: 0.25 h; in short: as §1
[4] = molecular target: Sodium/potassium-transporting ATPase (Homo sapiens) (UniProt P05023+P14415+P05026+P50993+P54709+P13637+Q13733+P54710); conditions: 30 uM
[5] = molecular target: Sodium channel protein type 1 subunit alpha (Homo sapiens) (UniProt P35498); assay: Inhibition of human Nav1.1 assessed as tonic block of sodium current at 1 to 10 uM treated for 3 mins by automatic parallel patch clamp method
Mus musculus [6] = assay: fCmax associated with acute adverse effect in mouse at 30 to 60 mg/kg, po; type: ADME, organism-based; conditions: in vivo
In short: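 Mouse tolerability studies at multiple doses, oral or intraperitoneal. Minimum unbound plasma concentration associated with adverse effects (total Cmax converted to unbound) compared with IC50 for inhibition of MEK1 S298 phosphorylation in cells.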

[7] = molecular target: Serine/threonine-protein kinase PAK 3 (Homo sapiens) (UniProt O75914); conditions: 0.1 uM
[8] = molecular target: 5-hydroxytryptamine receptor 4 (Homo sapiens) (UniProt Q13639); conditions: CHO, 10 uM
Heart [9] = assay: Cardiotoxicity in Langendorff perfused Sprague-Dawley rat heart assessed as increase in left ventricular end diastolic pressure at 1.5 to 15 uM treated for 15 mins; type: toxicity, tissue-based; conditions: 0.25 h; in short: as §1
Heart [10] = assay: Cardiotoxicity in Langendorff perfused Sprague-Dawley rat heart assessed as decrease in dP/dt minimum at 1.5 to 15 uM treated for 15 mins; type: toxicity, tissue-based; conditions: 0.25 h; in short: as §1
[11] = Antitumor activity against human MDA-MB-175 cells xenografted in mouse assessed as tumor growth inhibition at 25 mg/kg, po bid relative to control; type: functional; conditions: read-out: TGI
Heart [12] = assay: Cardiotoxicity in Langendorff perfused Sprague-Dawley rat heart assessed as loss of 1:1 atrioventricular conduction at 5 to 15 uM treated for 15 mins; type: toxicity, tissue-based; conditions: 0.25 h; in short: as §1
[13] = molecular target: T1, Sodium channel protein type 5 subunit alpha (Homo sapiens, UniProt Q14524); assay: Inhibition of human Nav1.5 expressed in CHO cells assessed as tonic block of sodium current at 1 to 10 uM treated for 3 mins by automatic parallel patch clamp method; type: cell-based; conditions: 0.05 h
[14] = molecular target: Tyrosine-protein kinase Lck (Homo sapiens) (UniProt P06239); conditions: 0.1 uM
[15] = molecular target: 5-hydroxytryptamine receptor 2B (Homo sapiens) (UniProt P41595); conditions: CHO, 10 uM
Homo sapiens [16] = organism: Homo sapiens; assay: Inhibition of Na+/Ca2+ ATPase (unknown origin) at 30 uM
Heart [17] = assay: Cardiotoxicity in Langendorff perfused Sprague-Dawley rat heart assessed as increase in PR interval at 15 uM treated for 15 mins; type: toxicity, tissue-based; conditions: 0.25 h; in short: as §1
Heart [18] = assay: Cardiotoxicity in Langendorff perfused Sprague-Dawley rat heart assessed as increase in left ventricular systolic pressure at 1.5 to 15 uM treated for 15 mins; type: toxicity, tissue-based; conditions: 0.25 h; in short: as §1
[19] = Cmax associated with acute adverse effect in mouse at 30 to 60 mg/kg, po; type: ADME, organism-based; conditions: in vivo
In short: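 Mouse tolerability studies tested multiple doses, given orally or intraperitoneally. Plasma drug concentrations were measured, including at a 15 min time point. The minimum concentration associated with adverse clinical signs or death was taken as the adverse Cmax and was converted to an unbound value.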

Mus musculus [20] = assay: In vivo inhibition of PAK1/2 in human NCI-H292 cells xenografted in mouse assessed as phosphorylation of MEK1 at serine 298 at 25 mg/kg, po bid; type: functional, organism-based
[21] = molecular target: Voltage-dependent T-type calcium channel subunit alpha-1H (Homo sapiens) (UniProt O95180); assay: Inhibition of human Cav3.2 expressed in HEK293 cells at 1 to 10 uM treated for 3 mins by automatic parallel patch clamp method; type: cell-based
Heart [22] = assay: Cardiotoxicity in Langendorff perfused Sprague-Dawley rat heart assessed as decrease in dP/dt maximum at 1.5 to 15 uM treated for 15 mins; type: toxicity, tissue-based; conditions: 0.25 h; in short: as §1
[23] = molecular target: Serine/threonine-protein kinase 25 (Homo sapiens) (UniProt O00506); conditions: 0.1 uM
[24] = molecular target: Voltage-gated inwardly rectifying potassium channel KCNH2 (Homo sapiens, UniProt Q12809); assay: Inhibition of human ERG expressed in mammalian cells treated for 3 mins by automatic parallel patch clamp method; type: cell-based; conditions: 0.05 h
Heart [25] = assay: Cardiotoxicity in Langendorff perfused Sprague-Dawley rat heart assessed as decrease in left ventricular developed pressure at 1.5 to 15 uM treated for 15 mins; type: toxicity, tissue-based; conditions: 0.25 h; in short: as §1
Heart [26] = assay: Cardiotoxicity in Langendorff perfused Sprague-Dawley rat heart assessed as decrease in dP/dtmax/P at 1.5 to 15 uM treated for 15 mins; type: toxicity, tissue-based; conditions: 0.25 h; in short: as §1
Heart [27] = assay: Cardiotoxicity in Langendorff perfused Sprague-Dawley rat heart assessed as ventricular fibrillation at 5 uM treated for 15 mins; type: toxicity, tissue-based; conditions: 0.25 h; in short: as §1
NCI-H292 = assay: Antitumor activity against human NCI-H292 cells xenografted in mouse assessed as tumor growth inhibition at 25 mg/kg, po bid relative to control; type: functional; conditions: read-out: TGI
[28] = molecular target: T1, Sodium channel protein type 5 subunit alpha; assay: Inhibition of human Nav1.5 expressed in CHO cells assessed as phasic block of sodium current at 1 to 10 uM treated for 3 mins by automatic parallel patch clamp method; type: cell-based; conditions: 0.05 h
[29] = molecular target: 5-hydroxytryptamine receptor 2A (Homo sapiens) (UniProt P28223); conditions: HEK293, 10 uM
Heart [30] = assay: Cardiotoxicity in Langendorff perfused Sprague-Dawley rat heart assessed as increase in PR interval at 5 uM treated for 15 mins; type: toxicity, tissue-based; conditions: 0.25 h; in short: as §1
[31] = molecular target: 5-hydroxytryptamine receptor 1B (Rattus norvegicus) (UniProt P28564); conditions: Cerebral cortex, 10 uM
Rattus norvegicus = organism: Rattus norvegicus; conditions: Cerebral cortex, 10 uM
[32] = molecular target: Sodium channel protein type 1 subunit alpha (Homo sapiens) (UniProt P35498); assay: Inhibition of human Nav1.1 assessed as phasic block of sodium current at 1 to 10 uM treated for 3 mins by automatic parallel patch clamp method
[33] = molecular target: Serine/threonine-protein kinase 24 (Homo sapiens) (UniProt Q9Y6E0); conditions: 0.1 uM
[34] = Fraction unbound in mouse plasma at 30 to 60 mg/kg, po; type: ADME, organism-based
[35] = molecular target: Serine/threonine-protein kinase PAK 1/PAK 2 (Homo sapiens, UniProt Q13177+Q13153); assay: Inhibition of PAK1/2 in human EBC1 cells assessed as phosphorylation of MEK1 at serine 298 after 2 hrs by HTRF assay; type: cell-based
[36] = Cmax associated with acute adverse effect in mouse at 25 to 150 mg/kg, ip; type: ADME, organism-based; conditions: in vivo
Mus musculus [37] = assay: fCmax associated with acute adverse effect in mouse at 25 to 150 mg/kg, ip; type: ADME, organism-based; conditions: in vivo
Homo sapiens [38] = organism: Homo sapiens; assay: Selectivity for human recombinant N-terminal 6-His-tagged PAK1 kinase domain (249 to 545 residues) over LCK (unknown origin)
[39] = Fraction unbound in mouse plasma at 25 to 150 mg/kg, ip; type: ADME, organism-based
[40] = Ratio of fCmax associated with acute adverse effect in mouse at 25 to 150 mg/kg, ip to IC50 for PAK1/2-mediated phosphorylation of MEK1 at serine 298 in human EBC1 cells
[41] = molecular target: Serine/threonine-protein kinase PAK 2 (Homo sapiens, UniProt Q13177); assay: (§2) Inhibition of human recombinant PAK2 assessed as phosphorylation of coumarin labeled FRET peptide substrate at Ser/Thr19 preincubated for 10 mins followed by ATP addition measured after 60 mins by Z'-LYTE assay
[42] = Efflux ratio of permeability across basolateral to apical side over apical to basolateral side in MDCK cells at 10 uM after 60 mins; type: ADME, cell-based, Canis lupus familiaris; conditions: dog
[43] = Lipophilicity, log D of the compound at pH 7.4; type: physicochemical; conditions: buffer
[44] = molecular target: Serine/threonine-protein kinase PAK 1 (Homo sapiens, UniProt Q13153); assay: as §2, with “N-terminal 6-His-tagged PAK1 kinase domain (249 to 545 residues) expressed in Escherichia coli BL21(DE3)” for “PAK2”
[45] = Kinetic solubility of the compound at pH 7.4; type: physicochemical; conditions: buffer, read-out: Kinetic_solubility
[46] = Apparent permeability across apical to basolateral side in MDCK cells at 10 uM after 60 mins; type: ADME, cell-based, Canis lupus familiaris; conditions: dog

T1 sequence (Q14524 whole entry): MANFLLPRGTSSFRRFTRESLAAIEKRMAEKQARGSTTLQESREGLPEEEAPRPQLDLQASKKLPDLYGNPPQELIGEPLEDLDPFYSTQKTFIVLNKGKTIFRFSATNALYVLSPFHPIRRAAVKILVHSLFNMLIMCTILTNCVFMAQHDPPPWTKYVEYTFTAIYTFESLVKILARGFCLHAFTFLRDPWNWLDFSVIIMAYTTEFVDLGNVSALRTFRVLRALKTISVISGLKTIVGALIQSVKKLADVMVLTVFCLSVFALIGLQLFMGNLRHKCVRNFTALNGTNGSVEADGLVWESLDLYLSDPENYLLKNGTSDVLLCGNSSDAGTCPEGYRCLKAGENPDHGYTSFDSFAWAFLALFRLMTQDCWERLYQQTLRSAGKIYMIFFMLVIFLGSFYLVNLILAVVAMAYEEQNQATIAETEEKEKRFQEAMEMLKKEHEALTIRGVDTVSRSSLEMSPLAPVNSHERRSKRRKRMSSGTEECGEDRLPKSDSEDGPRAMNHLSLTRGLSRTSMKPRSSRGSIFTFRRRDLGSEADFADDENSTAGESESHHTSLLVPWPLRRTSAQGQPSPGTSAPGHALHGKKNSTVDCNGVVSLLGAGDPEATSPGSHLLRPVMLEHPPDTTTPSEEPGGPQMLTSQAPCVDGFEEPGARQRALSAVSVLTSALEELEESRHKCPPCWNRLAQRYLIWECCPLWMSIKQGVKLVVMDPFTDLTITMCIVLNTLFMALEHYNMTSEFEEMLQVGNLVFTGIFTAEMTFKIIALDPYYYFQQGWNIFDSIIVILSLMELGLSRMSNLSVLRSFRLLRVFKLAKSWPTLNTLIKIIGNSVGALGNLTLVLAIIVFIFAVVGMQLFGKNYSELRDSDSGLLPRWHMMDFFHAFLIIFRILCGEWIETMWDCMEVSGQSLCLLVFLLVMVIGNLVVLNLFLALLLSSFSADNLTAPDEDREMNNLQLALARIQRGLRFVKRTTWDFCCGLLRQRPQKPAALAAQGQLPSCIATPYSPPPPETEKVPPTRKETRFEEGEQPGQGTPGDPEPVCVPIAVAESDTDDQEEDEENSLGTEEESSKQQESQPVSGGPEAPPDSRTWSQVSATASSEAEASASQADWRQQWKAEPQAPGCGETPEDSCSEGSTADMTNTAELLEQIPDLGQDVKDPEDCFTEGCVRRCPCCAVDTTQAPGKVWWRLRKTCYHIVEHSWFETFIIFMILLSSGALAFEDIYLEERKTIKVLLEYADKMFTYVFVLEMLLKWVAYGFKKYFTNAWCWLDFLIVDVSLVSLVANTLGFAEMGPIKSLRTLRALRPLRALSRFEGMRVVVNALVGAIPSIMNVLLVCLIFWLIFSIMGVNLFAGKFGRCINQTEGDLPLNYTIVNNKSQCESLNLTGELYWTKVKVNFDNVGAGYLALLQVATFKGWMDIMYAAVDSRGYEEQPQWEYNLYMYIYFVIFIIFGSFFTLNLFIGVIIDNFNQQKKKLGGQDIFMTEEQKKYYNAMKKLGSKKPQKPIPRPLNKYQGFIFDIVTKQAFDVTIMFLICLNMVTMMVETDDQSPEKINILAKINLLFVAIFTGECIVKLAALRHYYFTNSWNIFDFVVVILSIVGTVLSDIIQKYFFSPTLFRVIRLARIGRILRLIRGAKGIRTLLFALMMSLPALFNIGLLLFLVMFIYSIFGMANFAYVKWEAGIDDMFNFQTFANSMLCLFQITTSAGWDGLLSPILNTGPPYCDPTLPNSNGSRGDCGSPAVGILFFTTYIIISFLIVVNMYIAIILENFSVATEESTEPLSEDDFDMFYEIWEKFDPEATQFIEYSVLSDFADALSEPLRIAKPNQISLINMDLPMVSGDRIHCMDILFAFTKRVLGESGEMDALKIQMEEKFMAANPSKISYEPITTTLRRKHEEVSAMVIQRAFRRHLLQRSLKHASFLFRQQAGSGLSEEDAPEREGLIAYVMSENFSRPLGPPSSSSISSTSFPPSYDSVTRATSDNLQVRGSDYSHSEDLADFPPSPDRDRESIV
Chain of Tyrosine-protein kinase Lck (Homo sapiens) (P06239 2-509 limits assumed): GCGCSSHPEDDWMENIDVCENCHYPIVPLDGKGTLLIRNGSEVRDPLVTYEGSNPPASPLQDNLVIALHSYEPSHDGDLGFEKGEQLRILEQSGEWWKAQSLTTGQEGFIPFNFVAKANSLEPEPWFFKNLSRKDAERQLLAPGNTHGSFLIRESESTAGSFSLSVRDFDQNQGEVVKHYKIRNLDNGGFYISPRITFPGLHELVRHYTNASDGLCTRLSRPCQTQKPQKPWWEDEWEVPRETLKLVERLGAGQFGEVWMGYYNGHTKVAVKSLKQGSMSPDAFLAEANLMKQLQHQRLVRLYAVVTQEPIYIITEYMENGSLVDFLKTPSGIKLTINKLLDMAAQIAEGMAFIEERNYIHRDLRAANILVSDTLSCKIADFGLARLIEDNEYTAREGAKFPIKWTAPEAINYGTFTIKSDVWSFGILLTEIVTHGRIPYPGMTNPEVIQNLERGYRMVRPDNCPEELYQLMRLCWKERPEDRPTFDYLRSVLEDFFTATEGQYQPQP
Chain of 5-hydroxytryptamine receptor 1B (Rattus norvegicus) (P28564 whole entry): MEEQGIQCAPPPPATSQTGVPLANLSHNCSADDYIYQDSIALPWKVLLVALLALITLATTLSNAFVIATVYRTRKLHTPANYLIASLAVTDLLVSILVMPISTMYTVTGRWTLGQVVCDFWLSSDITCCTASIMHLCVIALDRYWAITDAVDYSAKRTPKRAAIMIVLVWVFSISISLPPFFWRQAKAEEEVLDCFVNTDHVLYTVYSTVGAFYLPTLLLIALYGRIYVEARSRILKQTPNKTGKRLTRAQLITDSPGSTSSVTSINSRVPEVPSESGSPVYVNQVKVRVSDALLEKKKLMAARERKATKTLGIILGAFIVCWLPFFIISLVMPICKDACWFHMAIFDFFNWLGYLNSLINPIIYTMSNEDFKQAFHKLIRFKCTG
Chain of Serine/threonine-protein kinase 26 (Homo sapiens) (Q9P289 2-416 limits assumed): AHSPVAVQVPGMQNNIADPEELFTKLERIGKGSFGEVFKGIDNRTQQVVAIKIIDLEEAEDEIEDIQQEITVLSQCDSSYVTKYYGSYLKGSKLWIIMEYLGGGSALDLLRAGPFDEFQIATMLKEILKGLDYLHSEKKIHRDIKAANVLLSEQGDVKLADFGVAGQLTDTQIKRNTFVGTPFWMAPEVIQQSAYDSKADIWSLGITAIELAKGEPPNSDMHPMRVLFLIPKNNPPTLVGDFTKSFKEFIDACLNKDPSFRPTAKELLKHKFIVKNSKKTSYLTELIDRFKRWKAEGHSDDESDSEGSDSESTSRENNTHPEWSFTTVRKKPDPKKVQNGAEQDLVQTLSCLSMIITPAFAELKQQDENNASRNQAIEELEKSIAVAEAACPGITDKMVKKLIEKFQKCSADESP
Chain of 5-hydroxytryptamine receptor 2A (Homo sapiens) (P28223 whole entry, the tested form may be a part): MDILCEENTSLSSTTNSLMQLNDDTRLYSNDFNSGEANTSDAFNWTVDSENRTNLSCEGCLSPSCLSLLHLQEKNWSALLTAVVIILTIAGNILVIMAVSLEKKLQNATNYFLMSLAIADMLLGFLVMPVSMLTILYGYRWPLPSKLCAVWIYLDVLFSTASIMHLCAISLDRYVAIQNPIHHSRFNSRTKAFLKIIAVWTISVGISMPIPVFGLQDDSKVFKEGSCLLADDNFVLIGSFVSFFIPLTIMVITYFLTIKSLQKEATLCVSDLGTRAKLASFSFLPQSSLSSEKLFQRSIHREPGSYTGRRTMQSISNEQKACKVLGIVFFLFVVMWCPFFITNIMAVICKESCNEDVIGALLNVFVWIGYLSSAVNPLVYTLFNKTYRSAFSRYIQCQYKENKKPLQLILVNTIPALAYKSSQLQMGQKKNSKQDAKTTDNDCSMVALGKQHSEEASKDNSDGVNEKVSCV
Chain of 5-hydroxytryptamine receptor 4 (Homo sapiens) (Q13639 whole entry, the tested form may be a part): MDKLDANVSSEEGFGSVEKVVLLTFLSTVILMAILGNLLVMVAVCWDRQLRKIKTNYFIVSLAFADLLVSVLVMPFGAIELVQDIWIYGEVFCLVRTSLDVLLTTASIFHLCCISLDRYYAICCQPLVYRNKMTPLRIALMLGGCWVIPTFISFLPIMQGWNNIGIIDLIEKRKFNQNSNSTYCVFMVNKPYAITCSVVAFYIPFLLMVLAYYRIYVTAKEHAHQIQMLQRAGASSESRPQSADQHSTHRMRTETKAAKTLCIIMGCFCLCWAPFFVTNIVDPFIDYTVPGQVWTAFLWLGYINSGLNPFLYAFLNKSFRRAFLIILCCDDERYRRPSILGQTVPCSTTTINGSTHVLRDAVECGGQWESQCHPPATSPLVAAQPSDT
Chain of Serine/threonine-protein kinase 24 (Homo sapiens) (Q9Y6E0 whole entry, looked up): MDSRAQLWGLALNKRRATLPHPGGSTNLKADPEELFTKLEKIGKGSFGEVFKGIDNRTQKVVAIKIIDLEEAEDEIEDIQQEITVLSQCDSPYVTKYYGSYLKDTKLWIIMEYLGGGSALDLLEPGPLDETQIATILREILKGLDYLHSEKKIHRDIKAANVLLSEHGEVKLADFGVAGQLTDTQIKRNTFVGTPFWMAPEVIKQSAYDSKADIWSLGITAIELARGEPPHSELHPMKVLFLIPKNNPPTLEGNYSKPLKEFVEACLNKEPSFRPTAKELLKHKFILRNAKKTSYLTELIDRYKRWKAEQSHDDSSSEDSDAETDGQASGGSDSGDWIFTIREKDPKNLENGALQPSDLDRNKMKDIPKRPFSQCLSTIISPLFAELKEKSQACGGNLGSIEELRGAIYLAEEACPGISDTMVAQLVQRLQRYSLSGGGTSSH

SMILES: CNc1ncc2cc(-c3ccc(-c4cccc(C)n4)cc3Cl)c(=O)n(C[C@H]3OC[C@H](N)CO3)c2n1
- Papp A→B (MDR1): 0.3 ×10⁻⁶ cm/s
- inhibition [1]: > 75%
- Activity (Heart [2]): 64%
- Activity (Heart [3]): Toxic
- inhibition [4]: inactive
- inhibition [5]: inactive
- fCmax (Mus musculus [6]): 0.16 µM
- inhibition [7]: > 75%
- inhibition [8]: > 75%
- Activity (Heart [9]): Toxic
- Activity (Heart [10]): Toxic
- inhibition in vivo at 25 mg/kg [11]: 60%
- Activity (Heart [12]): Toxic
- inhibition (INH) [13]: Not Active
- inhibition [14]: > 75%
- inhibition [15]: > 75%
- inhibition (Homo sapiens [16]): inactive
- Activity (Heart [17]): 34%
- Activity (Heart [18]): Toxic
- Cmax [19]: 55 µM
- inhibition (Mus musculus [20]): Active
- inhibition [21]: inactive
- Activity (Heart [22]): Toxic
- inhibition [23]: > 75%
- inhibition (INH) [24]: Not Active
- Activity (Heart [25]): Toxic
- Activity (Heart [26]): Toxic
- Activity (Heart [27]): Toxic
- inhibition in vivo at 25 mg/kg (NCI-H292): 60%
- inhibition (INH) [28]: Not Active
- inhibition [29]: > 75%
- Activity (Heart [30]): 37%
- inhibition [31]: > 75%
- inhibition (Rattus norvegicus): > 75%
- inhibition [32]: inactive
- inhibition [33]: > 75%
- fraction unbound [34]: 0.003

- IC50 [35]: 150 nM
- Selectivity ratio (Homo sapiens [38]): 123
- fraction unbound [39]: 0.006
- Ki [41]: 21 nM
- efflux ratio at 1 h, 10 µM [42]: 0.4
- logD [43]: 2.5
- Ki [44]: 6.3 nM
- solubility kinetic [45]: 2.6 µM (≈ 1.21 µg/mL)
- Papp A→B at 1 h, 10 µM [46]: 37 ×10⁻⁶ cm/s
SMILES: CCn1c(=O)c(-c2ccc(-n3cccc(C)c3=O)cc2Cl)cc2cnc(NC3COC3)nc21
- Cmax [36]: 41 µM
- fCmax (Mus musculus [37]): 0.24 µM
- Ratio [40]: 1
